Test results published in ChEMBL document CHEMBL2040803, “Synthesis and anticonvulsant activity of ethyl 1-(2-arylhydrazinecarboxamido)-2,2-dimethylcyclopropanecarboxylate derivatives” (Eur J Med Chem, 2012).
The source made the active and inactive calls.

Key:
Mus musculus [1] = assay: Anticonvulsant activity in Kunming mouse assessed as protection against maximal electroshock-induced seizures at 300 mg/kg, ip measured after 0.5 hr; assay type: functional, organism-based; set-up: dose 300 mg/kg
Summary of the method: (§1)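 Male Kunming mice (20 ± 2.0 g) were dosed ip at 30, 100 and 300 mg/kg as a suspension in 0.5% methylcellulose, one to four mice per dose. A 60-Hz, 50-mA current was applied through corneal electrodes for 0.25 s at 0.5 h and 4.0 h after dosing. Absence of hindlimb tonic extension counted as protection. The value is the minimal dose protecting half or more of the mice.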

Mus musculus [2] = assay: Anticonvulsant activity in Kunming mouse assessed as protection against maximal electroshock-induced seizures at 100 mg/kg, ip measured after 4 hrs; assay type: functional, organism-based; set-up: dose 100 mg/kg; summary of the method: as §1
Mus musculus [3] = assay: Anticonvulsant activity in Kunming mouse assessed as protection against subcutaneous pentylenetetrazol-induced clonic seizures at 300 mg/kg, ip measured after 0.5 hrs; assay type: functional, organism-based; set-up: dose 300 mg/kg
Summary of the method: (§2)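 Male Kunming mice (20 ± 2.0 g) received ip doses of 30, 100 or 300 mg/kg as a suspension in 0.5% methylcellulose, one to four mice per dose. Pentylenetetrazole in 0.9% saline was injected subcutaneously. Protection meant failure to show even a threshold seizure (a single clonic spasm lasting at least 5 s), read at 0.5 h and 4.0 h. Activity was scored as the minimal dose protecting half or more of the mice.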

Mus musculus [4] = assay: Anticonvulsant activity in Kunming mouse assessed as protection against subcutaneous pentylenetetrazol-induced clonic seizures at 300 mg/kg, ip measured after 4 hrs; assay type: functional, organism-based; set-up: dose 300 mg/kg; summary of the method: as §2
Mus musculus [5] = assay: Neurotoxicity in Kunming mouse at 100 mg/kg, ip after 0.5 hr by rotorod test; assay type: toxicity, organism-based; set-up: dose 100 mg/kg, route intraperitoneal; details: in vivo
Summary of the method: (§3)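 Trained male Kunming mice were given ip doses of 30, 100 or 300 mg/kg, one to four per dose. They were placed on a 1 in. knurled rod rotating at 6 rpm, and examined at 0.5 h and 4.0 h. Neurotoxicity was inability to keep balance for at least 1 min in each of four trials. The value is the minimal dose giving toxicity in half or more of the mice.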

Mus musculus [6] = assay: Neurotoxicity in Kunming mouse at 300 mg/kg, ip after 4 hrs by rotorod test; assay type: toxicity, organism-based; set-up: dose 300 mg/kg, route intraperitoneal; details: in vivo; summary of the method: as §3
Mus musculus [7] = assay: Anticonvulsant activity in Kunming mouse assessed as protection against maximal electroshock-induced seizures at 300 mg/kg, ip measured after 4 hrs; assay type: functional, organism-based; set-up: dose 300 mg/kg; summary of the method: as §1
Mus musculus [8] = assay: Neurotoxicity in Kunming mouse at 300 mg/kg, ip after 0.5 hr by rotorod test; assay type: toxicity, organism-based; set-up: dose 300 mg/kg, route intraperitoneal; details: in vivo; summary of the method: as §3
Mus musculus [9] = assay: Anticonvulsant activity in Kunming mouse assessed as protection against maximal electroshock-induced seizures at 100 mg/kg, ip measured after 0.5 hr; assay type: functional, organism-based; set-up: dose 100 mg/kg; summary of the method: as §1
Mus musculus [10] = assay: Anticonvulsant activity in Kunming mouse assessed as protection against subcutaneous pentylenetetrazol-induced clonic seizures at 100 mg/kg, ip measured after 0.5 hrs; assay type: functional, organism-based; set-up: dose 100 mg/kg; summary of the method: as §2
Mus musculus [11] = assay: Anticonvulsant activity in ip dosed Kunming mouse assessed as protection against subcutaneous pentylenetetrazol-induced clonic seizures; assay type: functional
Mus musculus [12] = assay: Anticonvulsant activity in Kunming mouse assessed as protection against maximal electroshock-induced seizures at 30 mg/kg, ip measured after 4 hrs; assay type: functional, organism-based; set-up: dose 30 mg/kg; summary of the method: as §1
Mus musculus [13] = assay: Anticonvulsant activity in Kunming mouse assessed as protection against maximal electroshock-induced seizures at 30 mg/kg, ip measured after 0.5 hr; assay type: functional, organism-based; set-up: dose 30 mg/kg; summary of the method: as §1
Mus musculus [14] = assay: Anticonvulsant activity in ip dosed Kunming mouse assessed as protection against maximal electroshock-induced seizures; assay type: functional
[15] = Neurotoxicity in ip dosed Kunming mouse measured 30 mins post compound administration by rotorod test; assay type: toxicity, organism-based; details: in vivo
Mus musculus [16] = species: Mus musculus; assay: Protective index, ratio of TD50 for neurotoxicity in Kunming mouse to ED50 for protection against MES-induced seizures in Kunming mouse; assay type: functional
Mus musculus [17] = assay: Protective index, ratio of TD50 for neurotoxicity in Kunming mouse to ED50 for protection against subcutaneous pentylenetetrazol-induced clonic seizures in Kunming mouse; assay type: functional

Structure (SMILES) | Activity (Mus musculus [1]) | Activity (Mus musculus [3]) | Activity (Mus musculus [4]) | Activity (Mus musculus [6]) | Activity (Mus musculus [7]) | Activity (Mus musculus [8]) | Activity (Mus musculus [9]) | also measured
CCOC(=O)C1(NC(=O)NNC(=O)c2cccs2)CC1(C)C (configuration not stated) | inactive | Active | Active | Toxic |  |  |  | Activity (Mus musculus [2]): Active; Activity (Mus musculus [5]): Toxic
CCOC(=O)C1(NC(=O)NNC(=O)c2ccccc2F)CC1(C)C (configuration not stated) | Active | inactive | inactive | Toxic | inactive | Non-toxic |  | 
CCOC(=O)C1(NC(=O)NNC(=O)c2ccc(C(C)(C)C)cc2)CC1(C)C (configuration not stated) |  | Active | inactive | Toxic | inactive | Non-toxic | Active | 
CCOC(=O)C1(NC(=O)NNC(=O)c2ccc(OC)cc2)CC1(C)C (configuration not stated) | Active |  | inactive | Non-toxic | Active | Non-toxic |  | Activity (Mus musculus [10]): Active
CCCC(CCC)C(=O)O [VALPROIC ACID] |  |  |  |  |  |  |  | ED50 (Mus musculus [11]): 149 mg/kg
CCOC(=O)C1(NC(=O)NNC(=O)c2ccccc2Br)CC1(C)C (configuration not stated) | Active | Active | Active | Non-toxic |  | Non-toxic |  | Activity (Mus musculus [12]): Active
CCOC(=O)C1(NC(=O)NNC(=O)c2ccc([N+](=O)[O-])cc2)CC1(C)C (configuration not stated) |  | inactive | inactive | Toxic | inactive | Non-toxic | Active | 
CCOC(=O)C1(NC(=O)NNC(=O)c2cccnc2)CC1(C)C (configuration not stated) | inactive | inactive | Active | Toxic | inactive |  |  | Activity (Mus musculus [5]): Toxic
CCOC(=O)C1(NC(=O)NNC(=O)c2ccc(N(C)C)cc2)CC1(C)C (configuration not stated) | Active | inactive | inactive | Toxic | Active | Non-toxic |  | 
CCOC(=O)C1(NC(=O)NNC(=O)c2ccc(F)cc2)CC1(C)C (configuration not stated) |  | Active | inactive | Non-toxic | Active | Non-toxic | Active | 
CCOC(=O)C1(NC(=O)NNC(=O)c2ccncc2)CC1(C)C (configuration not stated) | inactive | inactive | inactive | Toxic | Active |  |  | Activity (Mus musculus [5]): Toxic
CCOC(=O)C1(NC(=O)NNC(=O)c2ccc(Cl)cc2)CC1(C)C (configuration not stated) |  | inactive | Active | Toxic | Active | Non-toxic |  | Activity (Mus musculus [13]): Active; ED50 (Mus musculus [14]): 20.1 mg/kg; ED50 (Mus musculus [11]): 335 mg/kg; TD50 at 0.5 h [15]: 382 mg/kg; Ratio TD50/ED50 (Mus musculus [16]): 19; Ratio TD50/ED50 (Mus musculus [17]): 1.1
CCOC(=O)C1(NC(=O)NNC(=O)c2ccccc2Cl)CC1(C)C (configuration not stated) |  | Active | inactive | Toxic | Active | Non-toxic | Active | 
CCC1(C)CC(=O)NC1=O (configuration not stated) [ETHOSUXIMIDE] | inactive |  | Active | Non-toxic | inactive | Non-toxic |  | Activity (Mus musculus [10]): Active
CCOC(=O)C1(NC(=O)NNC(=O)c2ccco2)CC1(C)C (configuration not stated) | inactive | inactive | inactive | Toxic | Active |  |  | Activity (Mus musculus [5]): Toxic
CCC1(c2ccccc2)C(=O)NC(=O)NC1=O [PHENOBARBITAL] |  |  |  |  |  |  |  | ED50 (Mus musculus [14]): 21.8 mg/kg; ED50 (Mus musculus [11]): 13.2 mg/kg
CCOC(=O)C1(NC(=O)NNC(=O)c2cccc(C)c2)CC1(C)C (configuration not stated) |  | inactive | inactive | Non-toxic | inactive | Non-toxic | Active | 
CCOC(=O)C1(NC(=O)NNC(=O)c2ccccc2)CC1(C)C (configuration not stated) | Active | Active | inactive | Non-toxic | inactive | Toxic |  | 
NC(=O)N1c2ccccc2C=Cc2ccccc21 [CARBAMAZEPINE] |  |  |  |  |  |  |  | ED50 (Mus musculus [14]): 8.8 mg/kg; ED50 (Mus musculus [11]): > 100 mg/kg
CCOC(=O)C1(NC(=O)NNC(=O)c2ccc(Br)cc2)CC1(C)C (configuration not stated) |  | inactive | inactive | Toxic | inactive | Non-toxic | Active | 
CCOC(=O)C1(NC(=O)NNC(=O)c2cc(OC)c(OC)c(OC)c2)CC1(C)C (configuration not stated) | Active | inactive | inactive | Non-toxic | Active | Toxic |  | 
CCOC(=O)C1(NC(=O)NNC(=O)c2ccc(OC)c(OC)c2)CC1(C)C (configuration not stated) | Active | inactive | inactive | Toxic | Active | Non-toxic |  | 
CCOC(=O)C1(NC(=O)NNC(=O)c2ccc(CC)cc2)CC1(C)C (configuration not stated) | Active | Active | inactive | Non-toxic | Active | Non-toxic |  | 
CCOC(=O)C1(NC(=O)NNC(=O)c2ccccc2C)CC1(C)C (configuration not stated) |  |  | inactive | Non-toxic |  | Non-toxic | Active | Activity (Mus musculus [2]): Active; Activity (Mus musculus [10]): Active
CCOC(=O)C1(NC(=O)NNC(=O)c2ccc(C)cc2)CC1(C)C (configuration not stated) |  | inactive | Active | Toxic | inactive | Non-toxic | Active | 
